Drawing on ChEMBL document CHEMBL1152684 (Bioorg Med Chem, 2009), this text covers Activity and IC50 for 1 molecule.

Active and inactive are the calls of the source. The calls are words filed in the database; no cut-off is given here.

The species entered for one assay is Homo sapiens. Description: Binding affinity to cysteine-269 residue of human protein phosphatase 2A catalytic subunit at 0.6 uM after 2 hrs by MALDI-TOF MS analysis. The gist of the method: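 Purified PP2A (0.5 unit) incubated with or without ligand at 0.6 in 25 mM Tris-HCl, 137 mM NaCl, pH 7.5, 30 °C, 2 h. Samples boiled in SDS loading buffer with DTT and run on 10% gel. PP2Ac band reduced with DTT, alkylated with acrylamide and trypsin-digested. Peptide masses (MALDI-TOF MS) compared with native PP2Ac to find the adduct-bearing fragment.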

The nature of assay [1]: Inhibition of protein phosphatase 2A.
The nature of assay [2]: Inhibition of protein phosphatase 1.

Take `C[C@@](O)(/C=C/[C@H]1CC=CC(=O)O1)[C@@H](C[C@@H](O)\C=C/C=C\C=C\CO)OP(=O)(O)O` [FOSTRIECIN]: the outcome in the assay filed under Homo sapiens was Active. Further, the results for the half-inhibitory concentration (IC50) in assay [1] and in assay [2] were 0.0015 µM and 45 µM, respectively.
